# According to ChEMBL document CHEMBL1777810, “Synthesis and in vitro anti-HIV activity of N-1,3-benzo[d]thiazol-2-yl-2-(2-oxo-2H-chromen-4-yl)acetamide derivatives using MTT method” (Bioorg Med Chem Lett, 2011):
# What was measured:
# [1] = system: Human immunodeficiency virus 1; test: Antiviral activity against wild type HIV1 infected in human MT4 cells assessed as protection against virus-induced cytopathogenicity after 5 days by MTT assay; details: Human immunodeficiency virus 1, MT4, 120 h
# [2] = Cytotoxicity against human mock-infected MT4 cells after 4 days by MTT assay; assay type: cell-based
# Summary of the method: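 Mock-infected MT-4 cells were grown in HEPES-buffered RPMI-1640 with 10% heat-inactivated FCS and subcultured every 3–4 d. Viability was read by MTT at 7.5 mg/ml for 1 h at 37 °C, with formazan dissolved in acidified Triton X-100/isopropanol and read at A540 minus A690. CC50 is the concentration lowering OD540 of the mock-infected control by 50%.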
compound,measurement,setting,value
O=C(Cc1cc(=O)oc2cc(O)ccc12)Nc1nc2cc(Cl)c(F)cc2s1,EC50,[1],100 µg/mL
same,CC50 at 96 h,[2],> 100 µg/mL
Cc1cc(C)c2oc(=O)cc(CC(=O)Nc3nc4cc(Cl)c(F)cc4s3)c2c1,EC50,[1],16 µg/mL
same,CC50 at 96 h,[2],> 16 µg/mL
Cc1cn([C@H]2C[C@H](N=[N+]=[N-])[C@@H](CO)O2)c(=O)[nH]c1=O [ZIDOVUDINE],EC50,[1],0.0012 µg/mL
same,CC50 at 96 h,[2],65.4 µg/mL
Cc1cccc2c(CC(=O)Nc3nc4ccc(Cl)cc4s3)cc(=O)oc12,EC50,[1],21 µg/mL
same,CC50 at 96 h,[2],> 21 µg/mL
Cc1ccc2oc(=O)cc(CC(=O)Nc3nc4cc(Cl)c(F)cc4s3)c2c1,EC50,[1],12 µg/mL
same,CC50 at 96 h,[2],> 12 µg/mL
Cc1ccc2c(CC(=O)Nc3nc4ccc([N+](=O)[O-])cc4s3)cc(=O)oc2c1C,EC50,[1],9 µg/mL
same,CC50 at 96 h,[2],> 9 µg/mL
Cc1ccc2oc(=O)cc(CC(=O)Nc3nc4ccc(F)cc4s3)c2c1,EC50,[1],20 µg/mL
same,CC50 at 96 h,[2],> 20 µg/mL
Cc1ccc2c(CC(=O)Nc3nc4cc(Cl)c(F)cc4s3)cc(=O)oc2c1,EC50,[1],17 µg/mL
same,CC50 at 96 h,[2],> 17 µg/mL
Cc1cccc2c(CC(=O)Nc3nc4ccc(F)cc4s3)cc(=O)oc12,EC50,[1],100 µg/mL
same,CC50 at 96 h,[2],> 100 µg/mL
COc1ccc2nc(NC(=O)Cc3cc(=O)oc4ccc5ccccc5c34)sc2c1,EC50,[1],100 µg/mL
same,CC50 at 96 h,[2],> 100 µg/mL
Cc1ccc2c(CC(=O)Nc3nc4cc(Cl)c(F)cc4s3)cc(=O)oc2c1C,EC50,[1],97 µg/mL
same,CC50 at 96 h,[2],> 97 µg/mL
Cc1ccc2c(CC(=O)Nc3nc4ccc(Cl)cc4s3)cc(=O)oc2c1,EC50,[1],44 µg/mL
same,CC50 at 96 h,[2],> 44 µg/mL
Cc1cccc2c(CC(=O)Nc3nc4ccc([N+](=O)[O-])cc4s3)cc(=O)oc12,EC50,[1],12 µg/mL
same,CC50 at 96 h,[2],> 12 µg/mL
Cc1cc(C)c2oc(=O)cc(CC(=O)Nc3nc4ccc(F)cc4s3)c2c1,EC50,[1],38 µg/mL
same,CC50 at 96 h,[2],> 38 µg/mL
Cc1cccc2c(CC(=O)Nc3nc4cc(Cl)c(F)cc4s3)cc(=O)oc12,EC50,[1],58 µg/mL
same,CC50 at 96 h,[2],> 58 µg/mL
Cc1ccc2c(CC(=O)Nc3nc4ccc([N+](=O)[O-])cc4s3)cc(=O)oc2c1,EC50,[1],49 µg/mL
same,CC50 at 96 h,[2],> 49 µg/mL
Cc1ccc2oc(=O)cc(CC(=O)Nc3nc4ccc(Cl)cc4s3)c2c1,EC50,[1],27 µg/mL
same,CC50 at 96 h,[2],> 27 µg/mL
Cc1ccc2c(CC(=O)Nc3nc4ccc(F)cc4s3)cc(=O)oc2c1,EC50,[1],44 µg/mL
same,CC50 at 96 h,[2],> 44 µg/mL
Cc1cc(C)c2oc(=O)cc(CC(=O)Nc3nc4ccc([N+](=O)[O-])cc4s3)c2c1,EC50,[1],100 µg/mL
same,CC50 at 96 h,[2],> 100 µg/mL
O=C(Cc1cc(=O)oc2cc(O)ccc12)Nc1nc2ccc(Cl)cc2s1,EC50,[1],7 µg/mL
same,CC50 at 96 h,[2],> 7 µg/mL
Cc1ccc2c(CC(=O)Nc3nc4ccc(Cl)cc4s3)cc(=O)oc2c1C,EC50,[1],60 µg/mL
same,CC50 at 96 h,[2],> 60 µg/mL
Cc1cc(C)c2oc(=O)cc(CC(=O)Nc3nc4ccc(Cl)cc4s3)c2c1,EC50,[1],65 µg/mL
same,CC50 at 96 h,[2],> 65 µg/mL
O=C(Cc1cc(=O)oc2cc(O)ccc12)Nc1nc2ccc(F)cc2s1,EC50,[1],21 µg/mL
same,CC50 at 96 h,[2],> 21 µg/mL
O=C(Cc1cc(=O)oc2cc(O)ccc12)Nc1nc2ccc([N+](=O)[O-])cc2s1,EC50,[1],8 µg/mL
same,CC50 at 96 h,[2],> 8 µg/mL
COc1ccc2nc(NC(=O)Cc3cc(=O)oc4c3ccc3ccccc34)sc2c1,EC50,[1],100 µg/mL
same,CC50 at 96 h,[2],> 100 µg/mL
Cc1ccc2c(CC(=O)Nc3nc4ccc(F)cc4s3)cc(=O)oc2c1C,EC50,[1],24 µg/mL
same,CC50 at 96 h,[2],> 24 µg/mL
Cc1ccc2oc(=O)cc(CC(=O)Nc3nc4ccc([N+](=O)[O-])cc4s3)c2c1,EC50,[1],32 µg/mL
same,CC50 at 96 h,[2],> 32 µg/mL
